Results: ChEMBL document CHEMBL4715758, “Hit-to-Lead Optimization of a Novel Class of Potent, Broad-Spectrum Trypanosomacides” (J Med Chem, 2016)
In brackets after ≈: the same amount, converted by molar mass. Activity calls are given as the source filed them. The rule behind the calls is not given here.

System: Trypanosoma cruzi
Assay: Antitrypanosomal activity against Trypanosoma cruzi infected in vero cells assessed as parasite growth inhibition incubated from 24 to 96 hrs by time kill assay
Assay type: functional, organism-based
Settings: not given

SMILES | IC50
Cc1ccoc1C(=O)NCCc1csc(-c2ccccc2)n1 | 600 nM

System: Trypanosoma cruzi
Assay: Antitrypanosomal activity against Trypanosoma cruzi Tulahuen C4 strain amastigotes infected in rat L6 cells measured after 96 hrs by inverted microscopy analysis
Assay type: functional, organism-based
Settings: Tulahuen C4, L6, 96 h

SMILES | IC50
O=C(NCCc1csc(-c2ccccc2)n1)c1ccccc1F | 1100 nM
O=C(NCCc1csc(-c2ccccc2)n1)N1CCCC1 | 96 nM
O=C(NCCc1csc(-c2ccccc2)n1)c1ccccn1 | 900 nM
CC(C)(C)C(=O)NCCc1csc(-c2cccc(F)c2)n1 | 2300 nM

System: Trypanosoma cruzi
Assay: Antitrypanosomal activity against Trypanosoma cruzi infected in vero cells assessed as minimum concentration required for parasite growth inhibition incubated from 24 to 96 hrs by time kill assay
Assay type: functional
Settings: time 24-96 hrs, read-out: MEC

SMILES | minimal effective concentration
Cc1ccoc1C(=O)NCCc1csc(-c2ccccc2)n1 | 0.6 µM

System: not listed separately
Assay: Metabolic stability in human liver microsomes assessed as degradation half-life measured after 60 mins in presence of NADPH generating system by LC-MS analysis
Assay type: ADME, Microsome
Settings: read-out: T50

SMILES | half-life
O=C(NCCc1csc(-c2ccccc2)n1)N1CCCC1 | 10 min
O=C(NCCc1csc(-c2ccccc2)n1)N1CCCCC1 | 7 min
O=C(NCCc1csc(-c2ccccc2F)n1)N1CCCCC1 | 4 min
O=C(NCCc1csc(-c2ccc(F)cc2)n1)N1CCCCC1 | 11 min
O=C(NCCc1csc(-c2ccccc2)n1)C1CCCC1 | 6 min
O=C(NCCc1csc(-c2cccc(F)c2)n1)N1CCCCC1 | 4 min

System: Trypanosoma brucei brucei
Assay: Antitrypanosomal activity against Trypanosoma brucei brucei Lister 427 strain blood stream forms incubated for 48 hrs by resazurin dye based fluorescence assay
Assay type: functional, organism-based
Settings: Lister 427, 48 h

SMILES | IC50
O=C(NCCc1csc(-c2ccccc2)n1)c1cccc(C(F)(F)F)c1 | 11600 nM
Cc1ccoc1C(=O)NCCc1csc(-c2ccccc2)n1 | 130 nM
O=C(NCCc1csc(-c2ccccc2F)n1)N1CCCCC1 | 16 nM
O=C(NCCc1csc(-c2ccc(F)cc2)n1)N1CCCCC1 | 24 nM
O=C(NCCc1csc(-c2ccccc2)n1)c1ccccn1 | 300 nM
O=C(NCCc1csc(-c2cccc(F)c2)n1)N1CCCCC1 | 26 nM

System: Trypanosoma cruzi
Assay: Antitrypanosomal activity against Trypanosoma cruzi Tulahuen strain trypomastigotes infected in rat H9c2 cells at 10 uM incubated for 72 hrs by DRAQ5 DNA dye based imaging analysis relative to control
Assay type: functional
Settings: not given

SMILES | inhibition at 10 µM
O=C(NCCc1csc(-c2ccccc2)n1)c1cnco1 | < 50%
O=C(NCCc1csc(-c2ccccc2)n1)c1cccc(C(F)(F)F)c1 | < 50%
COc1ccc(-c2nc(CCNC(=O)N3CCCCC3)cs2)cc1 | < 50%
CC(=O)NCCc1csc(-c2ccccc2)n1 | < 50%
CCC(=O)NCCc1csc(-c2ccccc2)n1 | < 50%
O=CNCCc1csc(-c2ccccc2)n1 | < 50%
O=C(NCCc1csc(-c2ccccc2)n1)c1cccc(S(F)(F)(F)(F)F)c1 | < 50%

System: not listed separately
Assay: Kinetic solubility of compound at pH 2 by nephelometry
Assay type: physicochemical
Settings: buffer, read-out: Kinetic_solubility

SMILES | solubility kinetic
O=C(NCCc1csc(-c2ccccc2)n1)N1CCCC1 | > 100 µg/mL
Cc1ccoc1C(=O)NCCc1csc(-c2ccccc2)n1 | 6 µg/mL (≈ 19.2 µM)
O=C(NCCc1csc(-c2ccccc2)n1)N1CCCCC1 | 50 µg/mL (≈ 159 µM)

System: not listed separately
Assay: Intrinsic clearance in human liver microsomes assessed per mg protein measured after 60 mins in presence of NADPH generating system by LC-MS analysis
Assay type: ADME, Microsome
Settings: read-out: CLH

SMILES | microsomal CLint
CCN(CC)C(=O)NCCc1csc(-c2ccc(F)cc2F)n1 | 177 µL/min/mg
O=C(NCCc1csc(-c2ccccc2)n1)N1CCCC1 | 177 µL/min/mg
CC(C)OC(=O)NCCc1csc(-c2ccc(F)cc2F)n1 | 135 µL/min/mg
O=C(NCCc1csc(-c2ccccc2)n1)N1CCCCC1 | 244 µL/min/mg
O=C(NCCc1csc(-c2ccccc2F)n1)N1CCCCC1 | 439 µL/min/mg
O=C(NCCc1csc(-c2ccc(F)cc2)n1)N1CCCCC1 | 160 µL/min/mg
O=C(NCCc1csc(-c2ccc(F)cc2F)n1)c1cc(F)ccc1F | 231 µL/min/mg
O=C(NCCc1csc(-c2ccccc2)n1)C1CCCC1 | 296 µL/min/mg
O=C(NCCc1csc(-c2cccc(F)c2)n1)N1CCCCC1 | 445 µL/min/mg

System: not listed separately
Assay: Partition coefficient, log D of compound at pH 7.4 by HPLC
Assay type: physicochemical
Settings: octanol/water

SMILES | logD
O=C(NCCc1csc(-c2ccccc2)n1)N1CCCC1 | 2.8
Cc1ccoc1C(=O)NCCc1csc(-c2ccccc2)n1 | 3.5
O=C(NCCc1csc(-c2ccccc2)n1)N1CCCCC1 | 3.2

System: Trypanosoma brucei brucei
Assay: Antitrypanosomal activity against Trypanosoma brucei brucei Lister 427 strain blood stream form assessed as parasite growth inhibition at 10 uM incubated for 48 hrs by resazurin dye based fluorescence assay relative to control
Assay type: functional
Settings: Lister 427, 48 h
Method in brief: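 Alamar Blue (resazurin) growth-inhibition screen against T. b. brucei at 10 μM, the same assay used to find the original hit. Compounds reaching 50% or greater inhibition were then taken into concentration–response testing for IC50.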

SMILES | inhibition at 10 µM
O=C(NCCc1csc(-c2ccccc2)n1)c1cnco1 | < 50%
COc1ccc(-c2nc(CCNC(=O)N3CCCCC3)cs2)cc1 | > 50%
CC(=O)NCCc1csc(-c2ccccc2)n1 | < 50%
N#Cc1ccc(C(=O)NCCc2csc(-c3ccccc3)n2)cc1 | < 50%
CCC(=O)NCCc1csc(-c2ccccc2)n1 | < 50%
Cc1ccc(C(=O)NCCc2csc(-c3ccccc3)n2)cc1 | < 50%
O=CNCCc1csc(-c2ccccc2)n1 | < 50%
O=C(NCCc1csc(-c2ccccc2)n1)c1cccc(S(F)(F)(F)(F)F)c1 | < 50%
O=C(Cc1ccc2c(c1)OCO2)NCCc1csc(-c2ccccc2)n1 | < 50%

System: not listed separately
Assay: Metabolic stability in mouse liver microsomes assessed as degradation half-life measured after 60 mins in presence of NADPH generating system by LC-MS analysis
Assay type: ADME, Microsome
Settings: read-out: T50

SMILES | half-life
O=C(NCCc1csc(-c2ccccc2F)n1)N1CCCCC1 | < 2 min
O=C(NCCc1csc(-c2ccc(F)cc2)n1)N1CCCCC1 | < 2 min
O=C(NCCc1csc(-c2cccc(F)c2)n1)N1CCCCC1 | < 2 min

System: not listed separately
Assay: Protein binding in human plasma by HPLC-MS analysis
Assay type: ADME, cell-free
Settings: read-out: PPB (converted)

SMILES | fraction unbound
O=C(NCCc1csc(-c2ccccc2)n1)N1CCCC1 | 0.14
Cc1ccoc1C(=O)NCCc1csc(-c2ccccc2)n1 | 0.05
O=C(NCCc1csc(-c2ccccc2)n1)N1CCCCC1 | 0.1

System: Trypanosoma brucei rhodesiense
Assay: Antitrypanosomal activity against Trypanosoma brucei rhodesiense STIB900 trypomastigotes incubated for 72 hrs by resazurin dye based fluorescence assay
Assay type: functional, organism-based
Settings: STIB900, 72 h

SMILES | IC50
O=C(NCCc1csc(-c2ccccc2)n1)c1ccccc1F | 420 nM
O=C(NCCc1csc(-c2ccccc2)n1)N1CCCC1 | 46 nM
O=C(NCCc1csc(-c2ccccc2)n1)c1ccccn1 | 220 nM
CC(C)(C)C(=O)NCCc1csc(-c2cccc(F)c2)n1 | 1500 nM

System: Trypanosoma cruzi
Assay: Antitrypanosomal activity against Trypanosoma cruzi Tulahuen strain trypomastigotes infected in rat H9c2 cells incubated for 72 hrs by DRAQ5 DNA dye based imaging analysis
Assay type: functional, organism-based
Settings: H9c2, 72 h

SMILES | IC50
CCN(CC)C(=O)NCCc1csc(-c2ccc(F)cc2F)n1 | 250 nM
O=C(NCCc1csc(-c2ccccc2)n1)N1CCCC1 | 320 nM
CC(C)OC(=O)NCCc1csc(-c2ccc(F)cc2F)n1 | 130 nM
O=C(NCCc1csc(-c2ccccc2)n1)N1CCCCC1 | 39 nM
O=C(NCCc1csc(-c2ccccc2F)n1)N1CCCCC1 | 10 nM
O=C(NCCc1csc(-c2ccc(F)cc2)n1)N1CCCCC1 | 30 nM
N#Cc1ccc(C(=O)NCCc2csc(-c3ccccc3)n2)cc1 | 400 nM
Cc1ccc(C(=O)NCCc2csc(-c3ccccc3)n2)cc1 | 40000 nM
O=C(NCCc1csc(-c2ccc(F)cc2F)n1)c1cc(F)ccc1F | 130 nM
O=C(Cc1ccc2c(c1)OCO2)NCCc1csc(-c2ccccc2)n1 | 40000 nM

System: Plasmodium falciparum
Assay: Antiplasmodial activity against chloroquine and pyrimethamine resistant erythrocytic stage of Plasmodium falciparum K1 strain assessed as reduction in [3H]hypoxanthine incorporation measured after 48 hrs by liquid scintillation counting method
Assay type: functional, organism-based
Settings: not given

SMILES | IC50
O=C(NCCc1csc(-c2ccccc2)n1)c1ccccn1 | 65 µM
CC(C)(C)C(=O)NCCc1csc(-c2cccc(F)c2)n1 | 35 µM

System: not listed separately
Assay: Metabolic stability in human liver microsomes assessed as half-life measured after 60 mins in presence of NADPH generating system by LC-MS analysis
Assay type: ADME, Microsome
Settings: not given

SMILES | half-life
CCN(CC)C(=O)NCCc1csc(-c2ccc(F)cc2F)n1 | 8 min
CC(C)OC(=O)NCCc1csc(-c2ccc(F)cc2F)n1 | 10 min
O=C(NCCc1csc(-c2ccc(F)cc2F)n1)c1cc(F)ccc1F | 6 min

System: Trypanosoma cruzi
Assay: Antitrypanosomal activity against Trypanosoma cruzi infected in vero cells assessed as reduction in parasite growth inhibition incubated for 96 hrs by time kill assay relative to nifurtimox
Assay type: functional
Settings: not given

SMILES | Imax
Cc1ccoc1C(=O)NCCc1csc(-c2ccccc2)n1 | 104%

System: not listed separately
Assay: Selectivity index, ratio of IC50 for cytotoxicity against rat H9c2 cells assessed as reduction in cell viability to IC50 for antitrypanosomal against Trypanosoma cruzi Tulahuen trypomastigotes infected in rat H9c2 cells
Assay type: toxicity, cell-based
Settings: read-out: Ratio IC50

SMILES | selectivity ratio
CCN(CC)C(=O)NCCc1csc(-c2ccc(F)cc2F)n1 | > 199
CC(C)OC(=O)NCCc1csc(-c2ccc(F)cc2F)n1 | > 398
O=C(NCCc1csc(-c2ccccc2F)n1)N1CCCCC1 | > 3980
O=C(NCCc1csc(-c2ccc(F)cc2)n1)N1CCCCC1 | > 1580
N#Cc1ccc(C(=O)NCCc2csc(-c3ccccc3)n2)cc1 | > 126
Cc1ccc(C(=O)NCCc2csc(-c3ccccc3)n2)cc1 | 1.2
O=C(NCCc1csc(-c2ccc(F)cc2F)n1)c1cc(F)ccc1F | > 398
O=C(Cc1ccc2c(c1)OCO2)NCCc1csc(-c2ccccc2)n1 | > 1.2

System: not listed separately
Assay: Kinetic solubility of compound at pH 6.5 phosphate buffer by nephelometry
Assay type: physicochemical
Settings: read-out: Kinetic_solubility

SMILES | solubility kinetic
O=C(NCCc1csc(-c2ccccc2)n1)N1CCCC1 | 50 µg/mL (≈ 166 µM)
Cc1ccoc1C(=O)NCCc1csc(-c2ccccc2)n1 | 6 µg/mL (≈ 19.2 µM)
O=C(NCCc1csc(-c2ccccc2)n1)N1CCCCC1 | 25 µg/mL (≈ 79.3 µM)

System: not listed separately
Assay: Intrinsic clearance in mouse liver microsomes assessed per mg protein measured after 60 mins in presence of NADPH generating system by LC-MS analysis
Assay type: ADME, Microsome
Settings: read-out: CLH

SMILES | microsomal CLint
O=C(NCCc1csc(-c2ccccc2F)n1)N1CCCCC1 | > 1600 µL/min/mg
O=C(NCCc1csc(-c2ccc(F)cc2)n1)N1CCCCC1 | > 1600 µL/min/mg
O=C(NCCc1csc(-c2cccc(F)c2)n1)N1CCCCC1 | > 1600 µL/min/mg

System: Vero
Assay: Cytotoxicity against African green monkey Vero cells assessed as reduction in cell viability
Assay type: cell-based
Settings: chlorocebus sabaeus

SMILES | Activity
Cc1ccoc1C(=O)NCCc1csc(-c2ccccc2)n1 | 50 µM

System: Trypanosoma cruzi
Assay: Inhibition of Trypanosoma cruzi Tulahuen C4 CYP51 expressed in Escherichia coli JM109 using BOMCC as substrate in presence of NADPH by fluorescence assay
Settings: not given

SMILES | inhibition
Cc1ccoc1C(=O)NCCc1csc(-c2ccccc2)n1 | inactive

System: L6
Assay: Cytotoxicity against rat L6 cells assessed as reduction in cell viability measured after 72 hrs by alamar blue dye based fluorimetry analysis
Settings: L6, 72 h

SMILES | IC50
O=C(NCCc1csc(-c2ccccc2)n1)c1ccccc1F | 79 µM
O=C(NCCc1csc(-c2ccccc2)n1)N1CCCC1 | 144 µM
O=C(NCCc1csc(-c2ccccc2)n1)c1ccccn1 | 66 µM
CC(C)(C)C(=O)NCCc1csc(-c2cccc(F)c2)n1 | 62 µM

System: not listed separately
Assay: Selectivity index, ratio of IC50 for cytotoxicity against human HEK293 cells assessed as reduction in cell viability to IC50 for antitrypanosomal activity against Trypanosoma brucei brucei Lister 427 blood stream form
Assay type: toxicity, cell-based
Settings: read-out: Ratio IC50

SMILES | selectivity ratio
O=C(NCCc1csc(-c2ccccc2)n1)c1cccc(C(F)(F)F)c1 | 1.8
Cc1ccoc1C(=O)NCCc1csc(-c2ccccc2)n1 | 666
O=C(NCCc1csc(-c2ccccc2F)n1)N1CCCCC1 | 650
O=C(NCCc1csc(-c2ccc(F)cc2)n1)N1CCCCC1 | 431
O=C(NCCc1csc(-c2ccccc2)n1)c1ccccn1 | 139
O=C(NCCc1csc(-c2cccc(F)c2)n1)N1CCCCC1 | 398

System: Leishmania donovani
Assay: Antileishmanial activity against Leishmania donovani MHOM/ET/67/L82 amastigotes measured after 72 hrs by alamar blue dye based fluorimetry analysis
Assay type: functional, organism-based
Settings: MHOM/ET/67/L82, 72 h

SMILES | IC50
O=C(NCCc1csc(-c2ccccc2)n1)c1ccccc1F | 11 µM
O=C(NCCc1csc(-c2ccccc2)n1)N1CCCC1 | 17 µM
O=C(NCCc1csc(-c2ccccc2)n1)c1ccccn1 | 12 µM
CC(C)(C)C(=O)NCCc1csc(-c2cccc(F)c2)n1 | 46 µM
